Data set [1] can be described thus: Inhibition of mouse full length GST-tagged BRAF V600E mutant-mediated Mek1 phosphorylation preincubated for 1 hr prior to substrate addition measured after 25 mins by PAGE analysis.
Data set [2] in a line: Antiproliferative activity against human WM266.4 cells after 24 hrs by MTT assay. The data set is classed as functional. The settings on record: WM 266-4, 24 h. In outline:
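WM266.5 (so in the source) melanoma cells in DMEM/10% FBS, 37 °C, 5% CO2; seeded 1000 cells/well and left 24 h to reattach. DMSO stocks (20 mM) serially diluted in medium to final 100 µM–0.005 µM. Exposure 24 h at 37 °C. Viability by MTT reduction, absorbance at 590 nm; GI50 calculated.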

Data set [3] is described as follows: Acute oral toxicity in po dosed rat after 14 days. Format: organism-based. Particulars: in vivo. In outline:
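Single 5000 mg/kg dose given by oral gavage to ten healthy rats. Mortality, gross toxicity signs and behavioural changes were checked at least once daily for 14 days. Body weights were taken before dosing and on days 7 and 14.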

The values below come from ChEMBL document CHEMBL2034910, “Synthesis, biological evaluation and 3D-QSAR studies of novel 4,5-dihydro-1H-pyrazole niacinamide derivatives as BRAF inhibitors” (Bioorg Med Chem, 2012).

What is called IC50 is the concentration at which inhibition is half-maximal. As usually defined, the pIC50 is −log10 of the IC50, conventionally taken in molar units. Read a high pIC50 as a low IC50. In general, GI50 refers to the concentration that inhibits growth by half. Read a high GI50 as less potent growth inhibition. In data set [1], `COc1ccc(C2=NN(C(=O)c3cncc(Br)c3)C(c3ccc(OC)cc3)C2)cc1` (stereo not drawn) returned a concentration for half-maximal inhibition (IC50) of 4.58 µM and a pIC50 of 5.339. For the same compound, halving of growth in data set [2] (GI50) required 7.56 µM.
Turning to `COc1ccc(C2=NN(C(=O)c3ccc(Cl)nc3)C(c3ccc(OC)cc3)C2)cc1` (stereo not drawn), in data set [1], the 50% inhibitory concentration (IC50) came to 7.56 µM and the negative-log IC50 (pIC50) came out at 5.121. The compound also gave a GI50 in data set [2] of 6.45 µM.
In data set [1], `COc1ccc(C2=NN(C(=O)c3ccc(C)nc3Cl)C(c3ccc(OC)cc3)C2)cc1` (stereo not drawn) had an IC50 of 5.14 µM and a pIC50 of 5.289. This compound also came in with a GI50 in data set [2] of 5.74 µM.
In data set [1], `COc1ccc(C2=NN(C(=O)c3cccnc3Cl)C(c3ccc(OC)cc3)C2)cc1` (stereo not drawn) displayed a concentration for half-maximal inhibition (IC50) of 6.14 µM and a pIC50 of 5.212. Also, it took 4.35 µM to inhibit growth in data set [2] by half (GI50).
In data set [1], `COc1ccc(C2=NN(C(=O)c3ccc(C)nc3)C(c3ccc(OC)cc3)C2)cc1` (stereo not drawn) registered an IC50 of 3.42 µM and a pIC50 of 5.466. In data set [2], this compound registered a concentration for 50% growth inhibition (GI50) of 4.93 µM.
In data set [1], `COc1ccc(C2=NN(C(=O)c3cncc(Br)c3)C(c3ccc(Cl)cc3)C2)cc1` (stereo not drawn) yielded a half-maximal inhibitory concentration (IC50) of 0.38 µM and a negative logarithm of the IC50 (pIC50) of 6.42. Growth in data set [2] was halved (GI50) at 1.29 µM.
In data set [1], `COc1ccc(C2=NN(C(=O)c3ccc(Cl)nc3)C(c3ccc(Cl)cc3)C2)cc1` (stereo not drawn) returned an IC50 of 0.51 µM and a pIC50 of 6.292. In data set [2], the 50% growth inhibitory concentration (GI50) came to 1.45 µM.
In data set [1], `COc1ccc(C2=NN(C(=O)c3ccc(C)nc3Cl)C(c3ccc(Cl)cc3)C2)cc1` (stereo not drawn) yielded an IC50 of 0.58 µM and a pIC50 of 6.237. In data set [2], the GI50 worked out at 1.44 µM.
In data set [1], `COc1ccc(C2=NN(C(=O)c3cccnc3Cl)C(c3ccc(Cl)cc3)C2)cc1` (stereo not drawn) displayed a 50% inhibitory concentration (IC50) of 0.47 µM and a pIC50 of 6.328. The same compound returned a GI50 in data set [2] of 0.78 µM.
As a reminder, the LD50 is the dose at which mortality reaches 50%. Low values mean a more toxic substance, high ones a less toxic substance. For `COc1ccc(C2=NN(C(=O)c3ccc(C)nc3)C(c3ccc(Cl)cc3)C2)cc1` (stereo not drawn), the median lethal dose (LD50) at 336 h in data set [3] is > 5000 mg/kg. In data set [1], this compound registered an IC50 of 0.2 µM and a pIC50 of 6.796. The compound also showed a GI50 in data set [2] of 0.89 µM.
In data set [1], `COc1ccc(C2=NN(C(=O)c3cncc(Br)c3)C(c3ccc(Br)cc3)C2)cc1` (stereo not drawn) showed a 50% inhibitory concentration (IC50) of 3.51 µM and a negative logarithm of the IC50 (pIC50) of 5.455. Halving of growth in data set [2] (GI50) required 5.63 µM.
Consider `COc1ccc(C2=NN(C(=O)c3ccc(Cl)nc3)C(c3ccc(Br)cc3)C2)cc1` (stereo not drawn), for which, in data set [1], 6.89 µM corresponded to half-maximal inhibition (IC50) and the negative-log IC50 (pIC50) is 5.162. In data set [2], this compound yielded a GI50 of 7.13 µM.
In data set [1], `COc1ccc(C2=NN(C(=O)c3ccc(C)nc3Cl)C(c3ccc(Br)cc3)C2)cc1` (stereo not drawn) displayed an IC50 of 6.76 µM and a negative-log IC50 (pIC50) of 5.17. This compound registered a GI50 in data set [2] of 8.47 µM.
In the case of `COc1ccc(C2=NN(C(=O)c3cccnc3Cl)C(c3ccc(Br)cc3)C2)cc1` (stereo not drawn), in data set [1], the midpoint of inhibition, the IC50, lay at 5.57 µM and the pIC50 is reported as 5.254. Further, growth in data set [2] was halved (GI50) at 3.05 µM.
In data set [1], `COc1ccc(C2=NN(C(=O)c3ccc(C)nc3)C(c3ccc(Br)cc3)C2)cc1` (stereo not drawn) displayed a half-inhibitory concentration (IC50) of 4.23 µM and a pIC50 of 5.373. Further, growth in data set [2] was halved (GI50) at 4.28 µM.
For the compound `COc1ccc(C2=NN(C(=O)c3cncc(Br)c3)C(c3ccc(OCc4ccccc4)cc3)C2)cc1` (stereo not drawn), in data set [1], the IC50 was 4.27 µM and the negative-log IC50 (pIC50) amounted to 5.272. This compound also registered a concentration for 50% growth inhibition (GI50) in data set [2] of 6.24 µM.
In data set [1], `COc1ccc(C2=NN(C(=O)c3ccc(Cl)nc3)C(c3ccc(OCc4ccccc4)cc3)C2)cc1` (stereo not drawn) gave an IC50 of 6.78 µM and a pIC50 of 5.369. The compound also came in with a GI50 in data set [2] of 10.6 µM.
Consider `COc1ccc(C2=NN(C(=O)c3ccc(C)nc3Cl)C(c3ccc(OCc4ccccc4)cc3)C2)cc1` (stereo not drawn), for which, in data set [1], the half-maximal inhibitory concentration (IC50) was 3.01 µM and the pIC50 was determined as 5.521. The same compound had a GI50 in data set [2] of 10.5 µM.
As to `COc1ccc(C2=NN(C(=O)c3cccnc3Cl)C(c3ccc(OCc4ccccc4)cc3)C2)cc1` (stereo not drawn), in data set [1], the IC50 came to 6.49 µM and the negative-log IC50 (pIC50) came to 5.188. Further, growth in data set [2] was halved (GI50) at 9.15 µM.
In the case of `COc1ccc(C2=NN(C(=O)c3ccc(C)nc3)C(c3ccc(OCc4ccccc4)cc3)C2)cc1` (stereo not drawn), in data set [1], the IC50 was determined as 1.63 µM and the pIC50 was determined as 5.788. This compound also showed a GI50 in data set [2] of 7.95 µM.
Take `O=C(c1cncc(Br)c1)N1N=C(c2ccc(Cl)cc2)CC1c1ccc(OCc2ccccc2)cc1` (stereo not drawn): in data set [1], inhibition was half-maximal at 7.61 µM (IC50) and the pIC50 amounted to 5.119. The compound also came in with a GI50 in data set [2] of 8.13 µM.
With `O=C(c1ccc(Cl)nc1)N1N=C(c2ccc(Cl)cc2)CC1c1ccc(OCc2ccccc2)cc1` (stereo not drawn), in data set [1], the IC50 came to 16.4 µM and the pIC50 is reported as 4.784. In data set [2], the GI50 came to 13.2 µM.
As for `Cc1ccc(C(=O)N2N=C(c3ccc(Cl)cc3)CC2c2ccc(OCc3ccccc3)cc2)c(Cl)n1` (stereo not drawn), in data set [1], the IC50 was 12.9 µM and the pIC50 was 4.89. In addition, in data set [2], the GI50 amounted to 11.4 µM.
Regarding `O=C(c1cccnc1Cl)N1N=C(c2ccc(Cl)cc2)CC1c1ccc(OCc2ccccc2)cc1` (stereo not drawn), in data set [1], the IC50 stood at 4.42 µM and the pIC50 came out at 5.355. In data set [2], this compound showed a GI50 of 7.71 µM.
The corresponding values for `Cc1ccc(C(=O)N2N=C(c3ccc(Cl)cc3)CC2c2ccc(OCc3ccccc3)cc2)cn1` (stereo not drawn) are 7.02 µM, 5.154 and 9.2 µM.
For `O=C(c1cncc(Br)c1)N1N=C(c2ccc(Cl)cc2)CC1c1ccc(Cl)cc1` (stereo not drawn), in that order: 4.77 µM, 5.321 and 6.09 µM.
In data set [1], `O=C(c1ccc(Cl)nc1)N1N=C(c2ccc(Cl)cc2)CC1c1ccc(Cl)cc1` (stereo not drawn) came in with a half-maximal inhibitory concentration (IC50) of 7.16 µM and a pIC50 of 5.145. In addition, halving of growth in data set [2] (GI50) required 9.89 µM.
In data set [1], `Cc1ccc(C(=O)N2N=C(c3ccc(Cl)cc3)CC2c2ccc(Cl)cc2)c(Cl)n1` (stereo not drawn) came in with a half-inhibitory concentration (IC50) of 7.77 µM and a pIC50 of 5.11. Besides, halving of growth in data set [2] (GI50) required 8.87 µM.
Regarding `O=C(c1cccnc1Cl)N1N=C(c2ccc(Cl)cc2)CC1c1ccc(Cl)cc1` (stereo not drawn), in data set [1], the half-maximal inhibitory concentration (IC50) worked out at 2.12 µM and the negative logarithm of the IC50 (pIC50) came out at 5.672. The GI50 in data set [2] was determined as 3.58 µM.
For `Cc1ccc(C(=O)N2N=C(c3ccc(Cl)cc3)CC2c2ccc(Cl)cc2)cn1` (stereo not drawn), in that order: 3.58 µM, 5.446 and 3.79 µM.
For `O=C(c1cncc(Br)c1)N1N=C(c2ccc(Cl)cc2)CC1c1ccc(Br)cc1` (stereo not drawn), in that order: 7.82 µM, 5.107 and 8.01 µM.
As for `O=C(c1ccc(Cl)nc1)N1N=C(c2ccc(Cl)cc2)CC1c1ccc(Br)cc1` (stereo not drawn), in data set [1], 7.34 µM corresponded to half-maximal inhibition (IC50) and the pIC50 came out at 5.134. Also, the 50% growth inhibitory concentration (GI50) in data set [2] is 9.87 µM.
Turning to `Cc1ccc(C(=O)N2N=C(c3ccc(Cl)cc3)CC2c2ccc(Br)cc2)c(Cl)n1` (stereo not drawn), in data set [1], the IC50 turned out to be 7.35 µM and the negative logarithm of the IC50 (pIC50) is on record as 5.134. In addition, in data set [2], it took 10.8 µM to inhibit growth by half (GI50).
On to `O=C(c1cccnc1Cl)N1N=C(c2ccc(Cl)cc2)CC1c1ccc(Br)cc1` (stereo not drawn), for which, in data set [1], it took 8.67 µM to reach half-maximal inhibition (IC50) and the pIC50 is on record as 5.062. Moreover, in data set [2], growth was halved (GI50) at 7.45 µM.
On to `Cc1ccc(C(=O)N2N=C(c3ccc(Cl)cc3)CC2c2ccc(Br)cc2)cn1` (stereo not drawn), for which, in data set [1], the half-maximal inhibitory concentration (IC50) amounted to 7.05 µM and the negative logarithm of the IC50 (pIC50) amounted to 5.152. It took 7.65 µM to inhibit growth in data set [2] by half (GI50).
Compound `CNC(=O)c1cc(Oc2ccc(NC(=O)Nc3ccc(Cl)c(C(F)(F)F)c3)cc2)ccn1` [SORAFENIB] returned an IC50 in data set [1] of 0.06 µM. This compound came in with a GI50 in data set [2] of 8.12 µM.
